Assay outcomes deposited in PubChem by Sanford-Burnham Center for Chemical Genomics.
Only a sample is shown.
Apaf1 activ = activates human Apaf-1 apoptosome; Apaf-1 apoptosome caspase-3 activation, DEVD-Rh110 fluorescence; hits give low values; actives 0.31% (n = 330,000); activity change, negative = activation, % at 20 µM;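 active = activity change at or below -40% at 20 µM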
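Assay system – biochemical Apaf-1 apoptosome reconstitution · Medium – 20 mM HEPES buffer, pH 7.5, containing CHAPS and BSA · Incubation – 30 min preincubation, 50 min reaction, room temperature · Measured by – Caspase-3-released Rh110 fluorescence, 540 nm emission, 480 nm excitation · Read-out – Caspase-3 cleavage activity downstream of Apaf-1 activation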
Rh110 act interf = Rh110 signal interference in Apaf-1 activator counter-screen; shares compounds with Apaf1 activ; Rh110 fluorescence interference, quenched caspase reaction, Ex480/Em540; fluorescence interference (activity change), % at 20 µM, hits read low; 980 tested, under 10 active; AID 504616;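 active = mean activity change at or below -40% when tested at 20 µM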
Apaf-1 act conf = Apaf-1 (human) activation, single-dose confirmed. shares compounds with Apaf1 activ. reconstituted apoptosome caspase-3 activity, DEVD-Rh110 fluorescence; hits give low values. activity change, negative = activation, % at 20 µM. actives 5% (n = 980);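 active = mean activity change at or below -40%, meaning activation of 40% or more, at 20 µM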
Apaf1 act interf = shows fluorescence interference in the Apaf-1 activator assay format; shares compounds with Apaf1 activ; fluorescence interference counterscreen; EC50, µM; 55 tested, under 10 active; call rule not given here
Active calls of the source: *; · = not tested or not shown.

SMILES | Apaf1 activ | Rh110 act interf | Apaf-1 act conf | others
O=C(Nc1ccccc1OC(F)F)c1oc2ccccc2c1COc1ccccc1 | -180* | 4 | 12
CC(=O)NC1N=C(C)N(c2ccccc2)C1=O (stereo unspecified) | 70 | · | ·
O=C1C(=Cc2ccco2)C(=O)c2ccccc21 | 44 | · | ·
COc1cccc(-c2nnc(SC(C(=O)c3c[nH]c4ccccc34)c3ccccc3)n2C)c1 (stereo unspecified) | 43 | · | ·
CCCc1cc(C(=O)Nc2sc(C(C)=O)c(C)c2C(=O)OCC)no1 | -192* | -7 | 8
Cc1ccc(S(=O)(=O)NCCN2CCOCC2)c(C)c1C | -48* | 3 | 9
CCOC(=O)Nc1sc2c(c1C#N)CCCC2 | -62* | -4 | 10
Cc1ccc(NC2=C/C(=N/S(=O)(=O)c3cccs3)c3ccccc3C2=O)cc1 | 92 | · | ·
CC(=O)[C@@H]1[C@@H]2C(=O)N(c3ccc(F)c(Cl)c3)C(=O)[C@@H]2C2c3ccccc3C=CN21 (stereo partly specified) | 72 | · | ·
COc1cccc2c(=O)c3cccc(N)c3[nH]c12 | 70 | · | ·
S=C(NCCc1ccc(Cl)cc1)NCc1ccco1 | -154* | 3 | 15
CCN(CC)CCOC(=O)c1ccc(N/C=C(/C#N)c2nc(-c3cc4ccccc4oc3=O)cs2)cc1 | 54 | · | ·
C/C(=N\NC(=O)CNc1cccc2ccccc12)c1ccccc1 | 83 | · | ·
CC(C)c1ccc(-n2nc3ccc(N)cc3n2)cc1 | 63 | · | ·
CCCCCc1ccc(OCCC[n+]2ccccc2)c(CCCCC)c1 | 66 | · | ·
O=C(NC(=S)Nc1ccccc1C(F)(F)F)c1ccccc1F | -244* | 14 | 17
COc1ccc(-c2cc(C(=O)N3CCN(C(c4ccccc4)c4ccccc4)CC3)no2)cc1OC | -159* | -6 | 10
COc1cc(OC)c2c(-c3ccccc3)cc(=O)oc2c1C(CCN1CCCC1)c1ccc2c(c1)OCO2 (stereo unspecified) | 49 | · | ·
CCCC(=O)OCCNc1cc(SCc2ccco2)c2nonc2c1[N+](=O)[O-] | 57 | · | ·
N#CCCS(=O)(=O)c1ccc(N)cc1 | -61* | 0 | 5
CCOC(=O)CNc1ccc2c(c1)OCO2 | 40 | · | ·
CC1=CC(=C(C#N)c2nc3ccccc3s2)C=C(C)N1c1ccc(F)cc1 | 45 | · | ·
CCOc1ccc(NC(=S)Nc2cccc3ccccc23)cc1 | 66 | · | ·
COc1ccc2cc3cc(C(=O)NCCCN4CCc5ccccc5C4)sc3nc2c1 | 42 | · | ·
COc1cc2[nH]c(C(=O)NN)c(N)c2cc1OC | 48 | · | ·
SMILES | Apaf1 activ | Rh110 act interf | Apaf-1 act conf | others
COc1cccc(-c2sc3cc(OC)c(OC)cc3c2-c2ccc(OCCN3CCCCC3)cc2)c1 | 66 | · | ·
CCCCCc1ccc(OCCCC[n+]2ccc(C)cc2)c(CCCCC)c1 | 56 | · | ·
N=C1CCC(=N)c2c1c(O)c1ccccc1c2O | 77 | · | ·
CC(CNc1ccccc1O)C(=O)O (stereo unspecified) | -165* | 4 | -81* | Apaf1 act interf=>100
COc1ccc(C(CCN2CCOCC2)c2c(OC)cc(OC)c3c(-c4ccccc4)cc(=O)oc23)cc1 (stereo unspecified) | 53 | · | ·
O=C(NC1CC2CCCC(C1)N2S(=O)(=O)c1ccccc1)c1ccco1 (stereo unspecified) | 42 | · | ·
CCCN1C(=O)/C(=C/c2cc(C)n(C)c2C)SC1=Nc1ccc(OC)cc1 | 41 | · | ·
CCOC(CNc1ncnc2c1cnn2C)OCC | -143* | 0 | 6
CS(=O)(=O)N(CC(=O)N1CCN(c2ccccc2)CC1)c1ccccc1Cl | -164* | 4 | 11
CCN(CC)CCCNc1ccc(-c2nnc(-c3ccc(OCC(C)C)cc3)o2)cn1 | 41 | · | ·
Clc1ccc(-c2nnc3sc(Cc4cccs4)nn23)cc1 | 58 | · | ·
CC(C)CNC(=O)c1c(F)c(F)c(F)c(F)c1F | -54* | 8 | 6
COc1ccc(S(=O)(=O)N2CCN(c3ccc4nnc(-c5ccc(F)cc5)n4n3)CC2)cc1 | 51 | · | ·
COC(=O)CCC(=O)OC1(C)C(=O)C=C2C=C(C3CC3)N(CCc3ccccn3)C=C2C1=O (stereo unspecified) | 53 | · | ·
Cc1cc(C)n(CCNC(=O)C2CCC(=O)N(CCc3cccc(F)c3)C2)n1 (stereo unspecified) | -456* | 14 | 16
O=C(O)c1ccc2nc(-c3ccco3)c(-c3ccco3)nc2c1 | 62 | · | ·
COc1ccc2[nH]c3c4c(ccc3c2c1)C(=O)C=CC4=O | 45 | · | ·
Cc1ccc(C(=O)N2CCCN(c3nc4cc5c(cc4cc3C#N)OCO5)CC2)cc1 | 67 | · | ·
CCc1ccccc1NC(=O)CCS(=O)(=O)c1ccc(OC)cc1 | -117* | 0 | -3
Oc1cc(NCCN2CCOCC2)cc2cccnc12 | 92 | · | ·
Cc1noc(C)c1C(=O)Nc1ccc(F)cc1F | -71* | 16 | 11
C#CCOCCOCCOCCNc1nc(N2CCN(C(=O)[C@H](CCCCN)n3cc([C@@H](N)CC(N)=O)nn3)CC2)nc(N2CCN(C(=O)[C@H](CCCCN)n3cc([C@@H](N)CC(N)=O)nn3)CC2)n1 | 55 | · | ·
COc1cccc(-c2sc3ccccc3c2-c2ccc(OCCN3CCCC3)cc2)c1 | 71 | · | ·
CN1CCN(CCc2nc3cc(NC(=O)COc4ccccc4)ccc3n2C)CC1 | 57 | · | ·
Cc1ccc(NC(=S)Nc2cccc3ccccc23)cc1F | 89 | · | ·
SMILES | Apaf1 activ | Rh110 act interf | Apaf-1 act conf | others
CCN1CCN(Cc2ccc(NC(=O)c3ccc(C)c(NC(=O)c4csc(-c5ccncc5)n4)c3)cc2C(F)(F)F)CC1 | 59 | · | ·
O=C(O)c1ccc(S(=O)(=O)/N=C2\C=C(Nc3ccccc3F)C(=O)c3ccccc32)cc1 | 96 | · | ·
O=C(NCc1cccnc1)c1cc(Sc2cccc(Cl)c2)nc2ccccc12 | -47* | 12 | 19
Cc1c(C)n(CCC(=O)O)c2ccccc12 | -70* | -3 | 10
COc1ccccc1OCC(=O)NCC1CCCN(C(=O)c2ccccc2SC)C1 (stereo unspecified) | 51 | · | ·
COC(=O)CCC(=O)OC1(C)C(=O)C=C2C=C(C3CC3)N(CC3CC3)C=C2C1=O (stereo unspecified) | 57 | · | ·
COc1ccc(C2CC(=O)c3cnc(NC(=O)c4ccco4)nc3C2)cc1 (stereo unspecified) | -139* | -7 | 6
CC(NC(=O)Nc1ccc(F)cc1)c1ccc2c(c1)OCO2 (stereo unspecified) | -71* | 21 | 0
O=c1[nH]c(Nc2ccccn2)cc2ccccc12 | 91 | · | ·
